Data set [1] concerns Escherichia coli BL21(DE3). As to the kind of experiment: Inhibition of amyloid beta (1 to 42) aggregation in Escherichia coli competent cells BL21 (DE3) at 200 uM after overnight incubation by Thioflavin-S steady-state fluorescence assay. Summed up:
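Aβ42 (extra N-terminal Met) expressed from pET28a in E. coli BL21(DE3). Cells grown in M9 minimal medium with 50 μg/mL kanamycin and 25 μM Th-S (final), IPTG-induced or not, with compound at 200 μM final in DMSO, overnight at 37 °C, 1400 rpm. Th-S read at ex 440 nm, em 460–600 nm. Amyloid band = induced minus noninduced spectrum, normalized to OD600.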

In data set [2] the target is T1, Amyloid-beta precursor protein (Homo sapiens, UniProt P05067). The data set can be described thus: Inhibition of amyloid beta (1 to 42) (unknown origin) aggregation at 200 uM after 48 hrs by Thioflavin-T fluorescence assay relative to control.
The target in data set [3] is T1, Amyloid-beta precursor protein. As to the kind of experiment: Inhibition of amyloid beta (1 to 42) (unknown origin) aggregation by Thioflavin-T fluorescence assay.
Data set [4] can be described thus: n-octanol-water partition coefficient, log P of the compound. The data set is classed as physicochemical.
Data set [5] can be described thus: Inhibition of amyloid beta (1 to 42) aggregation in vitro cell-free polymerization assay.
The target in data set [6] is T1, Amyloid-beta precursor protein. As to the kind of experiment: Inhibition of amyloid beta (1 to 42) (unknown origin) aggregation assessed as lag time at 200 uM in Escherichia coli BL21 (DE3) cells by Thioflavin-S staining time-course kinetics (reference value: 64.4 mins).
Data set [7] has the same target. The data set can be described thus: Displacement of [3H]PIB from human amyloid beta (1 to 40) fibrils after 3 hrs by liquid scintillation counting.
Data set [8] shares this target. The data set can be described thus: Inhibition of amyloid beta (1 to 42) (unknown origin) aggregation assessed as end-time for aggregation at 200 uM after 48 hrs by Thioflavin-T fluorescence assay.
Data set [9] shares this target. As to the kind of experiment: Inhibition of amyloid beta (1 to 42) (unknown origin) aggregation assessed as apparent elongation constant at 200 uM after 48 hrs by Thioflavin-T fluorescence assay.
Data set [10] shares this target. The data set can be described thus: Inhibition of recombinant amyloid beta (1 to 42) fibrils (unknown origin) by thioflavin-T fluorescence assay.
Data set [11] shares this target. The data set can be described thus: Inhibition of amyloid beta (1 to 42) (unknown origin) aggregation assessed as half life for aggregation at 200 uM by Thioflavin-S fluorescence assay.
The mark [12] stands for this setting: n-octanol/water, read-out: logP.

T1 sequence (P05067 whole entry): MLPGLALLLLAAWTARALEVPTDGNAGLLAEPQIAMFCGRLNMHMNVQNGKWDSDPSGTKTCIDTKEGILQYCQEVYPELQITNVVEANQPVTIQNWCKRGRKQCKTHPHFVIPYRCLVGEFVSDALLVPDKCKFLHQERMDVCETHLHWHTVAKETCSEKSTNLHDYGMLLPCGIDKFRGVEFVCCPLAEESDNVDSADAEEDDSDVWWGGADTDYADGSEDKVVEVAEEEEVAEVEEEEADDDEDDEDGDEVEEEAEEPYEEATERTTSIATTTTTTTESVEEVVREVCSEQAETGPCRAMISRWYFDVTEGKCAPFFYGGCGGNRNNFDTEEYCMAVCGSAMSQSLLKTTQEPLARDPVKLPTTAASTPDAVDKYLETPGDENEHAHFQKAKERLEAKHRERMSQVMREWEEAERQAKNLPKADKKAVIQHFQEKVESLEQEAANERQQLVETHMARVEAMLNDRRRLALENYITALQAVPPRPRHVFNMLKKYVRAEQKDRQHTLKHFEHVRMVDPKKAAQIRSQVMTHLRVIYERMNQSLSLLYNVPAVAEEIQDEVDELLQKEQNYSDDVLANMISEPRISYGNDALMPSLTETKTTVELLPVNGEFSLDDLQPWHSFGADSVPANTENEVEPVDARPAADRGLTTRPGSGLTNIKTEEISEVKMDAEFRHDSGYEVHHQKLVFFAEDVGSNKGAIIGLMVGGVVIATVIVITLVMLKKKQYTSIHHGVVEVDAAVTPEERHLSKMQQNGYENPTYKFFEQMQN

With `COc1cccc(C=O)c1O`, in data set [1], the inhibition (in general, the change of the read-out against control, counted positive when it falls) amounted to 18.5%.

In data set [1], `COc1cc(/C=C/C(=O)CC(=O)/C=C/c2ccc(O)c(OC)c2)ccc1O` displayed an inhibition of 37.8%.

Consider `O=c1c(O)c(-c2ccc(O)c(O)c2)oc2cc(O)cc(O)c12` [QUERCETIN], for which the inhibition stood at 81.3% in [1] and 75.4% in [2]. In addition, the IC50 (commonly the concentration at which inhibition is half-maximal) in [3] is 125 µM; in data set [5] it was 15.3 µM. In addition, the log partition coefficient (logP) (as a rule, the decadic logarithm of the partition coefficient of the neutral form, usually between octanol and water) in data set [4] (octanol/water) came out at 2.7. Also, the Tlag in data set [6] turned out to be 82.7 min.

In data set [1], `O=C(/C=C/c1ccc(O)c(O)c1)O[C@H](Cc1ccc(O)c(O)c1)C(=O)O` yielded an inhibition of 5.5%.

Molecule `COc1ccc2[nH]cc(CCNC(C)=O)c2c1` displayed an inhibition in data set [1] of 7.5%.

On to `CNc1ccc(-c2nc3ccc(O)cc3s2)cn1`, for which the dissociation constant (Kd) (commonly the constant that tells how readily two partners part at equilibrium) in data set [7] worked out at 0.0084 µM. Moreover, the log partition coefficient (logP) in data set [4] (setting [12]) turned out to be 2.7.

Turning to `O=C1c2c(O)cc(O)cc2O[C@H](c2cc(O)c(O)c(O)c2)[C@H]1O` [AMPELOPSIN], the IC50 in data set [3] was 12.8 to 25.3 µM; in data set [5] it was 25.3 µM.

Molecule `O=c1c(O)c(-c2ccccc2)oc2cc(O)cc(O)c12` [GALANGIN] displayed an IC50 in data set [5] of more than 500 µM.

As to `O=c1c(O)c(-c2ccc(O)cc2O)oc2cc(O)cc(O)c12` [MORIN], in [5], the half-inhibitory concentration (IC50) is 30.3 µM.

`O=c1c(O)c(-c2ccc(O)cc2)oc2cc(O)cc(O)c12` [KAEMPFEROL] showed an IC50 in data set [5] of 75.1 µM.

Consider `O=c1cc(-c2ccc(O)cc2)oc2cc(O)cc(O)c12` [APIGENIN], for which the TIME in [8] was 8.85 h. Moreover, the results for the inhibition in [1] and in data set [2] were 77.3% and 52.7%, respectively. For the same molecule, the IC50 in [3] is 176 µM; in data set [10], 23 to 39 µM. The Ke(app) in data set [9] turned out to be 61.6 M⁻¹ s⁻¹. Further, the logP in [4] (setting [12]) was 2.2. In data set [11], the T1/2 was 5.1 h. In addition, the Tlag in [6] amounted to 81.3 min.

The molecule `O=c1c(O)c(-c2ccccc2O)oc2cc(O)cc(O)c12` [DATISCETIN] displayed a concentration for half-maximal inhibition (IC50) in data set [5] of 55.4 µM.

Source of the values: ChEMBL document CHEMBL4052599, “Combined in Vitro Cell-Based/in Silico Screening of Naturally Occurring Flavonoids and Phenolic Compounds as Potential Anti-Alzheimer Drugs” (J Nat Prod, 2017).
